Laboratory results: ChEMBL document CHEMBL1811809, “Design, synthesis and in vitro drug release investigation of new potential 5-FU prodrugs” (Eur J Med Chem, 2011)

Key:
PA-1 = test: Antiproliferative activity against human PA1 cells after 48 hrs by resazurin reduction test; assay type: functional, cell-based; conditions: PA-1, 48 h
Method in brief: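 MCF 7 and PA 1 cells were kept as monolayers in MEM with 10% fetal calf serum, 1 mM pyruvate, vitamins, non-essential amino acids and gentamicin, at 37 °C and 5% CO₂. Cells were seeded at 5 × 10³ per well, left 16 h, then exposed continuously for 48 h; DMSO was 0.5% (v/v). Resazurin in serum- and phenol red-free MEM was added for 1 h at 37 °C, fluorescence read at ex 530/em 590 nm, and IC₅₀ taken from blank-corrected percent-of-control curves.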

MCF7 = test: Antiproliferative activity against human MCF7 cells after 48 hrs by resazurin reduction test; assay type: functional, cell-based; conditions: MCF7, 48 h
Method in brief: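 MCF 7 and PA 1 cells were kept as monolayers in MEM with 10% fetal calf serum, 1 mM pyruvate, vitamins, non-essential amino acids and gentamicin, at 37 °C and 5% CO₂. Cells were seeded at 5 × 10³ per well, left 16 h, then exposed continuously for 48 h; DMSO was 0.5% (v/v).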

[1] = Antiproliferative activity against human fibroblasts after 48 hrs by resazurin reduction test; assay type: cell-based; conditions: Fibroblast
[2] = Stability of the compound in MEM assessed as degradation half life at 37 degC by HPLC analysis; assay type: physicochemical
Method in brief: (§1)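 Each compound came from a 10 mM stock in methanol or methanol/acetonitrile 85:15, diluted 1:10 into PBS, MEM or human plasma and held at 37 ± 2 °C. Aliquots taken over time were quenched with equal-volume 10 mM ammonium formate pH 3, centrifuged, filtered, diluted 3:10 and run on gradient HPLC-UV (ammonium formate pH 3/acetonitrile; 264/258 nm). Half-lives came from log concentration versus time plots, usually in triplicate.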

[3] = Stability of the compound assessed as degradation half life in presence of plasma at 37 degC by HPLC analysis; assay type: ADME, cell-free; method in brief: as §1
[4] = Stability of the compound in PBS buffer assessed as degradation half life at 37 degC by HPLC analysis; assay type: physicochemical; method in brief: as §1

SMILES	IC50 (PA-1) [µM]	IC50 (MCF7) [µM]	IC50 [1] [µM]	half-life [2] [min]	half-life [3] [min]	half-life [4] [min]
CC(=O)OC[C@H]1O[C@@H](NC(=O)CCCN(C)C(=O)n2cc(F)c(=O)[nH]c2=O)[C@H](F)[C@@H](OC(C)=O)[C@@H]1OC(C)=O	> 50	> 50	> 50			
CC(=O)OC[C@H]1O[C@@H](NC(=O)CCCNC(=O)n2cc(F)c(=O)[nH]c2=O)[C@H](F)[C@@H](OC(C)=O)[C@@H]1OC(C)=O	6	23	15	6	10	8
CC(=O)OC[C@H]1O[C@@H](NC(=O)CCCCCNC(=O)n2cc(F)c(=O)[nH]c2=O)[C@H](F)[C@@H](OC(C)=O)[C@@H]1OC(C)=O	4	8.1	5	8	17	11
CC(=O)OC[C@H]1O[C@@H](n2cc(F)c(=O)[nH]c2=O)[C@H](F)[C@@H](OC(C)=O)[C@@H]1OC(C)=O	> 50	> 50	> 50			
CC(=O)OC[C@H]1O[C@@H](NC(=O)CNC(=O)n2cc(F)c(=O)[nH]c2=O)[C@H](F)[C@@H](OC(C)=O)[C@@H]1OC(C)=O	3	11	6.4	2	6	3
CC(=O)OC[C@H]1O[C@@H](Oc2ccc(N(C)C(=O)n3cc(F)c(=O)[nH]c3=O)cc2)[C@H](F)[C@@H](OC(C)=O)[C@@H]1OC(C)=O	> 50	> 50	> 50			
O=c1[nH]cc(F)c(=O)[nH]1 [FLUOROURACIL]	5		11			
CC(=O)OC[C@H]1O[C@@H](NC(=O)Cn2cc(F)c(=O)[nH]c2=O)[C@H](F)[C@@H](OC(C)=O)[C@@H]1OC(C)=O	> 50	> 50	> 50			
